Experimental data reported in ChEMBL document CHEMBL1255376, “Comparative surveillance study of telavancin activity against recently collected gram-positive clinical isolates from across the United States” (2008).
Converted amounts (≈) assume the structure as drawn.

Tests used:
Assay type in all cases: functional
Staphylococcus aureus [1] = experiment: Antibacterial activity against methicillin-susceptible Staphylococcus aureus clinical isolate by broth microdilution method
How it was run: (§1)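 MICs by CLSI broth microdilution in frozen trays pre-loaded with serial dilutions of each agent. Quality-control strains run in parallel: E. faecalis ATCC 29212 and ATCC 51299, S. aureus ATCC 29213, S. pneumoniae ATCC 49619. Comparator susceptibility categories follow CLSI breakpoints. Methicillin resistance in staphylococci assigned from the oxacillin MIC.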

Staphylococcus aureus [2] = experiment: Antibacterial activity against methicillin-resistant Staphylococcus aureus clinical isolate by broth microdilution method; how it was run: as §1
Staphylococcus capitis [3] = experiment: Antibacterial activity against methicillin-susceptible coagulase-negative Staphylococcus capitis clinical isolate by broth microdilution method; how it was run: as §1
Staphylococcus cohnii [4] = experiment: Antibacterial activity against methicillin-susceptible coagulase-negative Staphylococcus cohnii clinical isolate by broth microdilution method; how it was run: as §1
[5] = test system: Staphylococcus epidermidis; experiment: Antibacterial activity against methicillin-susceptible coagulase-negative Staphylococcus epidermidis clinical isolate by broth microdilution method; how it was run: as §1
[6] = test system: Staphylococcus haemolyticus; experiment: Antibacterial activity against methicillin-susceptible coagulase-negative Staphylococcus haemolyticus clinical isolate by broth microdilution method; how it was run: as §1
Staphylococcus hominis [7] = experiment: Antibacterial activity against methicillin-susceptible coagulase-negative Staphylococcus hominis clinical isolate by broth microdilution method; how it was run: as §1
[8] = test system: Staphylococcus saprophyticus; experiment: Antibacterial activity against methicillin-susceptible coagulase-negative Staphylococcus saprophyticus clinical isolate by broth microdilution method; how it was run: as §1
Mammaliicoccus sciuri [9] = experiment: Antibacterial activity against methicillin-susceptible coagulase-negative Staphylococcus sciuri clinical isolate by broth microdilution method; how it was run: as §1
Staphylococcus simulans [10] = experiment: Antibacterial activity against methicillin-susceptible coagulase-negative Staphylococcus simulans clinical isolate by broth microdilution method; how it was run: as §1
Staphylococcus warneri [11] = experiment: Antibacterial activity against methicillin-susceptible coagulase-negative Staphylococcus warneri clinical isolate by broth microdilution method; how it was run: as §1
Staphylococcus xylosus [12] = experiment: Antibacterial activity against methicillin-susceptible coagulase-negative Staphylococcus xylosus clinical isolate by broth microdilution method; how it was run: as §1
Staphylococcus [13] = experiment: Antibacterial activity against methicillin-susceptible coagulase-negative unspeciated Staphylococcus clinical isolate by broth microdilution method; how it was run: as §1
Staphylococcus capitis [14] = experiment: Antibacterial activity against methicillin-resistant coagulase-negative Staphylococcus capitis clinical isolate by broth microdilution method; how it was run: as §1
Staphylococcus cohnii [15] = experiment: Antibacterial activity against methicillin-resistant coagulase-negative Staphylococcus cohnii clinical isolate by broth microdilution method; how it was run: as §1
[16] = test system: Staphylococcus epidermidis; experiment: Antibacterial activity against methicillin-resistant coagulase-negative Staphylococcus epidermidis clinical isolate by broth microdilution method; how it was run: as §1
[17] = test system: Staphylococcus haemolyticus; experiment: Antibacterial activity against methicillin-resistant coagulase-negative Staphylococcus haemolyticus clinical isolate by broth microdilution method; how it was run: as §1
Staphylococcus hominis [18] = experiment: Antibacterial activity against methicillin-resistant coagulase-negative Staphylococcus hominis clinical isolate by broth microdilution method; how it was run: as §1
[19] = test system: Staphylococcus saprophyticus; experiment: Antibacterial activity against methicillin-resistant coagulase-negative Staphylococcus saprophyticus clinical isolate by broth microdilution method; how it was run: as §1
Mammaliicoccus sciuri [20] = experiment: Antibacterial activity against methicillin-resistant coagulase-negative Staphylococcus sciuri clinical isolate by broth microdilution method; how it was run: as §1
Staphylococcus simulans [21] = experiment: Antibacterial activity against methicillin-resistant coagulase-negative Staphylococcus simulans clinical isolate by broth microdilution method; how it was run: as §1
Staphylococcus warneri [22] = experiment: Antibacterial activity against methicillin-resistant coagulase-negative Staphylococcus warneri clinical isolate by broth microdilution method; how it was run: as §1
Staphylococcus xylosus [23] = experiment: Antibacterial activity against methicillin-resistant coagulase-negative Staphylococcus xylosus clinical isolate by broth microdilution method; how it was run: as §1
Staphylococcus [24] = experiment: Antibacterial activity against methicillin-resistant coagulase-negative unspeciated Staphylococcus clinical isolate by broth microdilution method; how it was run: as §1
Enterococcus faecalis [25] = experiment: Antibacterial activity against vancomycin-susceptible Enterococcus faecalis clinical isolate by broth microdilution method; how it was run: as §1
Enterococcus faecalis [26] = experiment: Antibacterial activity against vancomycin- and teichoplanin-nonsusceptible Enterococcus faecalis clinical isolate by broth microdilution method; how it was run: as §1
Enterococcus faecium [27] = experiment: Antibacterial activity against vancomycin-susceptible Enterococcus faecium clinical isolate by broth microdilution method
How it was run: (§2)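 MIC by CLSI broth microdilution in frozen microtiter trays holding serial dilutions of each agent, prepared from standard laboratory powders. E. faecalis ATCC 29212 and ATCC 51299, S. aureus ATCC 29213 and S. pneumoniae ATCC 49619 run in parallel as quality-control strains. Comparator susceptibility interpreted with CLSI breakpoints.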

Enterococcus faecium [28] = experiment: Antibacterial activity against vancomycin- and teichoplanin-nonsusceptible Enterococcus faecium clinical isolate by broth microdilution method; how it was run: as §1
Enterococcus faecium [29] = experiment: Antibacterial activity against vancomycin-resistant and teichoplanin-susceptible Enterococcus faecium clinical isolate by broth microdilution method; how it was run: as §1
Streptococcus agalactiae = experiment: Antibacterial activity against Streptococcus agalactiae clinical isolate by broth microdilution method; how it was run: as §2
Streptococcus equinus = experiment: Antibacterial activity against Streptococcus bovis clinical isolate by broth microdilution method; how it was run: as §2
[30] = test system: Streptococcus constellatus; experiment: Antibacterial activity against Streptococcus constellatus clinical isolate by broth microdilution method; how it was run: as §2
[31] = test system: Streptococcus intermedius; experiment: Antibacterial activity against Streptococcus intermedius clinical isolate by broth microdilution method; how it was run: as §2
Streptococcus mitis = experiment: Antibacterial activity against Streptococcus mitis clinical isolate by broth microdilution method; how it was run: as §2
Streptococcus oralis = experiment: Antibacterial activity against Streptococcus oralis clinical isolate by broth microdilution method; how it was run: as §2
Streptococcus sanguinis = experiment: Antibacterial activity against Streptococcus sanguinis clinical isolate by broth microdilution method; how it was run: as §2
Streptococcus sp. = experiment: Antibacterial activity against Streptococcus sp. clinical isolate by broth microdilution method
How it was run: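 MIC by CLSI broth microdilution in frozen microtiter trays holding serial dilutions of each agent, prepared from standard laboratory powders. Comparator susceptibility interpreted with CLSI breakpoints.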

Streptococcus pneumoniae [32] = experiment: Antibacterial activity against penicillin susceptible Streptococcus pneumoniae clinical isolate by broth microdilution method; how it was run: as §1
Streptococcus pneumoniae [33] = experiment: Antibacterial activity against penicillin intermediate Streptococcus pneumoniae clinical isolate by broth microdilution method; how it was run: as §1
Streptococcus pneumoniae [34] = experiment: Antibacterial activity against penicillin resistant Streptococcus pneumoniae clinical isolate by broth microdilution method; how it was run: as §1

With `CC(=O)NC[C@H]1CN(c2ccc(N3CCOCC3)c(F)c2)C(=O)O1` [LINEZOLID] the MIC50 (Staphylococcus aureus [1]) was 2 mg/L (≈ 5.93 µM), the MIC90 (Staphylococcus aureus [1]) was 2 mg/L (≈ 5.93 µM) and the MIC50 (Staphylococcus aureus [2]) was 2 mg/L (≈ 5.93 µM). For the same compound, the MIC90 (Staphylococcus aureus [2]) was 2 mg/L (≈ 5.93 µM), the MIC50 (Staphylococcus capitis [3]) was 1 mg/L (≈ 2.96 µM) and the MIC90 (Staphylococcus capitis [3]) was 1 mg/L (≈ 2.96 µM). It also gave an MIC50 (Staphylococcus cohnii [4]) of 1 mg/L (≈ 2.96 µM), an MIC90 (Staphylococcus cohnii [4]) of 1 mg/L (≈ 2.96 µM) and an MIC50 [5] of 1 mg/L (≈ 2.96 µM). For the same compound, the MIC90 [5] was 1 mg/L (≈ 2.96 µM), the MIC50 [6] was 1 mg/L (≈ 2.96 µM) and the MIC90 [6] was 1 mg/L (≈ 2.96 µM). For the same compound, the MIC50 (Staphylococcus hominis [7]) was 1 mg/L (≈ 2.96 µM), the MIC90 (Staphylococcus hominis [7]) was 1 mg/L (≈ 2.96 µM) and the MIC50 [8] was 1 mg/L (≈ 2.96 µM). For the same compound, the MIC90 [8] was 1 mg/L (≈ 2.96 µM), the MIC50 (Mammaliicoccus sciuri [9]) was 1 mg/L (≈ 2.96 µM) and the MIC90 (Mammaliicoccus sciuri [9]) was 1 mg/L (≈ 2.96 µM). For the same compound, the MIC50 (Staphylococcus simulans [10]) was 1 mg/L (≈ 2.96 µM), the MIC90 (Staphylococcus simulans [10]) was 1 mg/L (≈ 2.96 µM) and the MIC50 (Staphylococcus warneri [11]) was 1 mg/L (≈ 2.96 µM). For the same compound, the MIC90 (Staphylococcus warneri [11]) was 1 mg/L (≈ 2.96 µM), the MIC50 (Staphylococcus xylosus [12]) was 1 mg/L (≈ 2.96 µM) and the MIC90 (Staphylococcus xylosus [12]) was 1 mg/L (≈ 2.96 µM). It also gave an MIC50 (Staphylococcus [13]) of 1 mg/L (≈ 2.96 µM), an MIC90 (Staphylococcus [13]) of 1 mg/L (≈ 2.96 µM) and an MIC50 (Staphylococcus capitis [14]) of 1 mg/L (≈ 2.96 µM). It also gave an MIC90 (Staphylococcus capitis [14]) of 1 mg/L (≈ 2.96 µM), an MIC50 (Staphylococcus cohnii [15]) of 1 mg/L (≈ 2.96 µM) and an MIC90 (Staphylococcus cohnii [15]) of 1 mg/L (≈ 2.96 µM). The MIC50 [16] was 1 mg/L (≈ 2.96 µM), the MIC90 [16] was 1 mg/L (≈ 2.96 µM) and the MIC50 [17] was 1 mg/L (≈ 2.96 µM). For the same compound, the MIC90 [17] was 1 mg/L (≈ 2.96 µM), the MIC50 (Staphylococcus hominis [18]) was 1 mg/L (≈ 2.96 µM) and the MIC90 (Staphylococcus hominis [18]) was 1 mg/L (≈ 2.96 µM). It also gave an MIC50 [19] of 1 mg/L (≈ 2.96 µM), an MIC90 [19] of 1 mg/L (≈ 2.96 µM) and an MIC50 (Mammaliicoccus sciuri [20]) of 1 mg/L (≈ 2.96 µM). The MIC90 (Mammaliicoccus sciuri [20]) was 1 mg/L (≈ 2.96 µM), the MIC50 (Staphylococcus simulans [21]) was 1 mg/L (≈ 2.96 µM) and the MIC90 (Staphylococcus simulans [21]) was 1 mg/L (≈ 2.96 µM). It also gave an MIC50 (Staphylococcus warneri [22]) of 1 mg/L (≈ 2.96 µM), an MIC90 (Staphylococcus warneri [22]) of 1 mg/L (≈ 2.96 µM) and an MIC50 (Staphylococcus xylosus [23]) of 1 mg/L (≈ 2.96 µM). It also gave an MIC90 (Staphylococcus xylosus [23]) of 1 mg/L (≈ 2.96 µM), an MIC50 (Staphylococcus [24]) of 1 mg/L (≈ 2.96 µM) and an MIC90 (Staphylococcus [24]) of 1 mg/L (≈ 2.96 µM). It also gave an MIC50 (Enterococcus faecalis [25]) of 1 mg/L (≈ 2.96 µM), an MIC90 (Enterococcus faecalis [25]) of 2 mg/L (≈ 5.93 µM) and an MIC50 (Enterococcus faecalis [26]) of 1 mg/L (≈ 2.96 µM). It also gave an MIC90 (Enterococcus faecalis [26]) of 2 mg/L (≈ 5.93 µM), an MIC50 (Enterococcus faecium [27]) of 2 mg/L (≈ 5.93 µM) and an MIC90 (Enterococcus faecium [27]) of 2 mg/L (≈ 5.93 µM). It also gave an MIC50 (Enterococcus faecium [28]) of 2 mg/L (≈ 5.93 µM), an MIC90 (Enterococcus faecium [28]) of 2 mg/L (≈ 5.93 µM) and an MIC50 (Enterococcus faecium [29]) of 2 mg/L (≈ 5.93 µM). The MIC90 (Enterococcus faecium [29]) was 2 mg/L (≈ 5.93 µM), the MIC50 (Streptococcus agalactiae) was 1 mg/L (≈ 2.96 µM) and the MIC90 (Streptococcus agalactiae) was 1 mg/L (≈ 2.96 µM). For the same compound, the MIC50 (Streptococcus equinus) was 1 mg/L (≈ 2.96 µM), the MIC90 (Streptococcus equinus) was 1 mg/L (≈ 2.96 µM) and the MIC50 [30] was 1 mg/L (≈ 2.96 µM). For the same compound, the MIC90 [30] was 1 mg/L (≈ 2.96 µM), the MIC50 [31] was 1 mg/L (≈ 2.96 µM) and the MIC90 [31] was 1 mg/L (≈ 2.96 µM). The MIC50 (Streptococcus mitis) was 1 mg/L (≈ 2.96 µM), the MIC90 (Streptococcus mitis) was 1 mg/L (≈ 2.96 µM) and the MIC50 (Streptococcus oralis) was 1 mg/L (≈ 2.96 µM). For the same compound, the MIC90 (Streptococcus oralis) was 1 mg/L (≈ 2.96 µM), the MIC50 (Streptococcus sanguinis) was 1 mg/L (≈ 2.96 µM) and the MIC90 (Streptococcus sanguinis) was 1 mg/L (≈ 2.96 µM). The MIC (Streptococcus sp.) was no more than 0.12 mg/L, the MIC50 (Streptococcus pneumoniae [32]) was 1 mg/L (≈ 2.96 µM) and the MIC90 (Streptococcus pneumoniae [32]) was 1 mg/L (≈ 2.96 µM). For the same compound, the MIC50 (Streptococcus pneumoniae [33]) was 1 mg/L (≈ 2.96 µM), the MIC90 (Streptococcus pneumoniae [33]) was 1 mg/L (≈ 2.96 µM) and the MIC50 (Streptococcus pneumoniae [34]) was 1 mg/L (≈ 2.96 µM). For the same compound, the MIC90 (Streptococcus pneumoniae [34]) was 1 mg/L (≈ 2.96 µM).
